Results pooled from the literature.
Each line is one published result; the experiments were not run side by side.
Target: Tyrosine-protein kinase FRK (FRK, Homo sapiens, UniProt P42685)

CO[C@@H](C)c1c(Nc2ccc([C@H](N(C)C(=O)C3CCS(=O)(=O)CC3)C(F)(F)F)cc2)cnc2cc(Cl)nn12 — remaining binding (cell-free assay, competition with immobilised ligand; 1 µM): 80%
Cc1cnn2ncc(-c3ccnc(N(C)C)n3)c2c1 — remaining binding (binding, competition with immobilised ligand; 1 µM): 100%
O=C(Nc1ccc(Oc2ccc(F)cc2)cc1)N1CCc2ncccc2[C@H]1c1ccc(F)cc1 — remaining binding (cell-free assay, competition with immobilised ligand; 1 µM): 93%
Nc1ncc2c(n1)-c1c([nH]c3ccc(C#CC4CC4)cc13)CCCC2 — remaining binding (binding, competition with immobilised ligand; 1 µM): 95%
C[C@@H](c1cccc(C#N)c1)n1cc(Cl)cc(C(N)=O)c1=N — remaining binding (cell-free assay, competition with immobilised ligand; 1 µM): 100%
F[C@@H]1CCN(c2nccc(-c3cnn4ncccc34)n2)C1 — remaining binding (binding; 1 µM): 88%
NS(=O)(=O)c1cc(NC(=O)C2(c3ccccc3Cl)CC2)ccc1Oc1cccc(Cl)c1 — remaining binding (cell-free assay, competition with immobilised ligand; 1 µM): 99%
CN(c1nccc(-c2cnn3ncccc23)n1)C1CC1 — remaining binding (binding; 1 µM): 85%
O=C(Nc1cnc(Oc2ccc(F)cc2)nc1)N1CCc2ncccc2[C@@H]1c1ccc(F)cc1 — remaining binding (cell-free assay, competition with immobilised ligand; 1 µM): 98%
CN(C)c1ncc(F)c(-c2cnn3ncccc23)n1 — remaining binding (binding, competition with immobilised ligand; 1 µM): 100%
O=C(NCCCN1CCOCC1)c1ccc(Nc2ncc(Cl)c(-c3ccc(Cl)s3)n2)cc1 — remaining binding (binding, competition with immobilised ligand; 1 µM): 100%
C[C@@H]1CCN(c2nccc(-c3cnn4ncccc34)n2)C1 — remaining binding (binding; 1 µM): 100%
Nc1cnc(N2CCc3cc(S(=O)(=O)Nc4c(F)cc(Cl)cc4F)cc(N4CCCC4=O)c32)nc1 — remaining binding (cell-free assay, competition with immobilised ligand; 1 µM): 62%
O=C(NCCCN1CCOCC1)c1ccc(Nc2nccc(-c3cc4ccccc4s3)n2)cc1 — remaining binding (binding, competition with immobilised ligand; 1 µM): 99%
COc1ncc2cc3ccccc3nc2c1C#N — remaining binding (cell-free assay, competition with immobilised ligand; 5 µM): 99%
O=C(Nc1c[nH]nc1C(=O)NC1CCNCC1)c1cc(F)cc(F)c1 — remaining binding (binding, competition with immobilised ligand; 1 µM): 82%
CC1CCCN1c1nccc(-c2cnn3ncccc23)n1 (stereo not shown) — remaining binding (binding, competition with immobilised ligand; 1 µM): 88%
O=C(c1ccc(Nc2ncc(Cl)c(-c3ccc(Cl)s3)n2)cc1)N1CCC(N2CCCC2)CC1 — remaining binding (binding, competition with immobilised ligand; 1 µM): 97%
c1cncc(-c2cccc(Nc3nccc(NC4CCCCC4)n3)c2)c1 — remaining binding (binding, competition with immobilised ligand; 10 µM): 53%
COc1cnc(Nc2cccc(S(N)(=O)=O)c2)nc1N1CCN(c2ccccc2)CC1 — remaining binding (binding, competition with immobilised ligand; 1 µM): 100%
N[C@@H]1CCN(c2nccc(-c3cnn4ncccc34)n2)C1 — remaining binding (binding; 1 µM): 97%
CNC(=O)Nc1ccc2c(c1)[C@@]1(CC2)OC(=O)N(CC(=O)N(Cc2ccc(F)cc2)[C@@H](C)C(F)(F)F)C1=O — remaining binding (cell-free assay, competition with immobilised ligand; 1 µM): 95%
